# XiGFP reactiv: activators of inactive X chromosome reactivation, primary screen, imaging, XiGFP fibroblasts, GFP high-content imaging, set 2. XiGFP mouse fibroblasts, % GFP-positive cells imaging, 3 d; cells co-treated with 5-aza-dC sensitizer; scaled so ellipticine positive control = 100%. activation, % at 7.58 µM. 360,000 compounds, 0.055% hits. AID 743238, 2013;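 active = mean normalized replicate activation at least 10% and every replicate at or above 10%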
#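 Schedule: 3 d treatment, 15 min room-temperature fixation; system: 68-5-11 XiGFP fibroblast line; buffer or medium: DMEM plus 5-aza-dC sensitizer; control set: ellipticine 6 µM positive control; compound: one concentration, pinned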
# TWEAK Fn14 block: inhibitors of TWEAK-Fn14 signaling, primary screen, luciferase reporter cells, uHTS; 360,000 compounds, 2% hits; TWEAK-stimulated Fn14 reporter cells, luciferase luminescence, 8 h; AID 1159606, 2016; inhibition, % at 10 µM; in the data active = inhibition above about 50%
# TROY NFkB inh: inhibitors of TROY-driven NF-kB signaling, primary screen, Q293 LMP1-TROYcd cells, NF-kB luciferase, uHTS | Q293 LMP1-TROYcd NF-kB luciferase reporter, 4 h | inhibition, % at 10 µM | 360,000 compounds, 0.98% hits;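 active = compounds whose plate-normalised and pattern-corrected inhibition of the luciferase reporter signal at the single screening dose is 50% or more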
# CaV13 ICDI inh: Primary screen for inhibitors of IQ motif and Ca2+-dependent inactivation inhibitor domain binding in CACNA1D, Förster resonance energy transfer in living cells, …; HEK cells, CFP/YFP FRET ICDI-IQ, plate reader, 10 min; percent FRET-ratio fall versus neutral wells; inhibition, % at 12.3 µM; 340,000 compounds, 0.098% hits;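 active = mean replicate inhibition of at least 30% and at least 1% of replicates passing that level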
# LGR2 inh: inhibitors of bursicon-induced LGR2 CRE-luciferase signal, primary screen, cell-based, HEK293, CRE-luciferase reporter, bursicon stimulation; Drosophila bursicon receptor LGR2 (rickets); bursicon-stimulated, 4 h; inhibition, % at 9.99 µM; 380,000 compounds, 0.35% hits;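 active = drop in luminescence signal, shown as inhibition above about 50% in the replicate tests, limit read from the data, passing the limit was not always enough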;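 also: agonist challenge used bursicon conditioned medium at about half maximal strength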
# Hits are given with their value; - = inactive; ? = inconclusive; . = no result given; + = active, no number. A selection: hits, their analogues and other compounds. The true share with any hit is near 2%.
SMILES,XiGFP reactiv,TWEAK Fn14 block,TROY NFkB inh,CaV13 ICDI inh,LGR2 inh
CC(=O)c1sc(N/N=C\c2ccc(N(C)C)cc2)nc1C,-,-,-,+,-
O=C(c1ccc(S(=O)(=O)c2cccc(Cl)c2)c([N+](=O)[O-])c1)N1CCN(Cc2ccccc2)CC1,-,83.8,-,-,-
Clc1ccc(Nc2nnc(-c3ccc4c(c3)OCO4)o2)cc1,-,.,.,-,-
C[C@@H]1CN([C@H](C)CO)C(=O)c2cc(NC(=O)Cc3ccccc3)ccc2O[C@@H](C)CCCCO[C@H]1CN(C)C(=O)c1ccccc1,-,.,.,.,-
O=[N+]([O-])c1cc(S(=O)(=O)Nc2cccc(C(F)(F)F)c2)ccc1-n1nnc2ccccc21,.,-,57.8,.,.
CCOc1ccc(OCc2ccc(C(=O)NN=Cc3ccc[nH]3)cc2)cc1,-,52,-,-,-
CCCNC(=O)[C@@H]1[C@@H](CO)[C@@H]2Cn3c(ccc(-c4ccc(F)cc4)c3=O)[C@@H]2N1CC1CC1,-,.,.,.,-
CC(=O)c1ccc(OCc2cc(C(=O)N(C)C(C)c3nccs3)no2)cc1 (configuration not stated),-,-,-,-,-
Cc1ccc(O)c(C(=O)C=Cc2ccccc2)c1,-,54,-,-,-
COC(=O)/C=c1\sc2ncnn2c1=O,.,74,.,-,-
O=C(c1ccccc1)c1c2c(cc3sc4ccccc4[n+]13)-c1cccc3cccc-2c13,72.7,60.0,-,-,-
COc1cccc(/C=N/Nc2cc(-n3nc(C)cc3-c3ccccc3)ncn2)c1O,-,60.8,-,-,-
COc1ccccc1C(=O)NC(=S)N1CCCc2ccccc21,.,59,-,-,-
Oc1ccc(C[C@H]2CN([C@@H](Cc3ccccc3)CN3CCC[C@@H]3CN3C(=S)NC[C@@H]3Cc3ccccc3)C(=S)N2CC2CCCCC2)cc1,-,-,-,-,-
CCCCCCn1cc(CN2CC(N3CCN(CCO)CC3)CS2(=O)=O)nn1 (configuration not stated),-,108,-,-,-
O=C(Nc1cccc([N+](=O)[O-])c1)c1ccncc1,-,-,-,-,-
CO[C@@H]1CC[C@@H]2CCOc3c(C#N)cccc3C(=O)N(C)[C@@H](C)C(=O)N(C)C[C@H]1O2,-,.,.,.,-
O=C(CN1CCC(n2nnc3cc(C(F)(F)F)ccc32)CC1)Nc1ccc2c(c1)CCC2,.,-,-,.,.
COc1ccc2cc3c(N)nn(C(=O)c4ccccc4Cl)c3nc2c1,-,82,-,-,-
C[C@@H]1CN([C@H](C)CO)C(=O)Cc2cc(NC(=O)CCN3CCOCC3)ccc2O[C@@H]1CN(C)C(=O)Nc1ccc2c(c1)OCO2,-,.,.,.,-
CC(=O)N(C)C[C@@H]1Oc2c(NC(=O)NC(C)C)cccc2C(=O)N(C)C[C@H]1C,-,.,.,.,.
CCCCCCCn1c2c(c(=N)c3ccccc31)CCC2,-,56,-,-,-
COc1ccc(C(=O)/C(C#N)=N/Nc2cccc([N+](=O)[O-])c2)cc1,-,60.0,59.3,-,-
CNc1ncnc(Sc2ccc(Cl)cc2)c1[N+](=O)[O-],?,86,-,-,-
CCCc1ccc(C(C)NC(=O)c2cnccn2)cc1 (configuration not stated),.,85,.,-,.
SMILES,XiGFP reactiv,TWEAK Fn14 block,TROY NFkB inh,CaV13 ICDI inh,LGR2 inh
Cc1ccc(-c2cc(C(=O)N(C)Cc3cnn(C)c3C)c3cc(Br)ccc3n2)cc1,-,-,-,-,71
COc1ccc(-c2cn(CC[C@H]3CC[C@H](N)[C@@H](CO)O3)nn2)cc1,-,.,.,.,-
C[C@@H]1CCCCO[C@@H](CN(C)C(=O)NC2CCCCC2)[C@H](C)CN([C@@H](C)CO)C(=O)c2cc(NC(=O)Nc3ccc(C(F)(F)F)cc3)ccc2O1,-,.,.,.,-
O=C(Nc1nc2ccc(F)cc2s1)C1CCN(S(=O)(=O)c2cc([N+](=O)[O-])ccc2Cl)CC1,-,84.3,-,-,-
CCCN(CCC)S(=O)(=O)c1ccc(N2CCCC2=O)c([N+](=O)[O-])c1,-,-,-,-,-
Cc1oc(/N=C/c2ccc(F)cc2)c(C#N)c1C,-,-,-,82.3,-
C[C@H](CO)N1C[C@H](C)[C@H](CN(C)CC2CC2)Oc2cc(-c3cccc(C#N)c3)ccc2S1(=O)=O,-,.,.,.,-
CCOC(=O)c1ccc(NC(=O)NCc2ccncc2)cc1,.,-,-,-,.

# Compound activity deposited in PubChem by several laboratories.
